# Data reported in ChEMBL document CHEMBL1157635, “Synthesis, radiofluorination, and hypoxia-selective studies of FRAZ: A configurational and positional analogue of the clinical hypoxia marker, [18F]-FAZA” (Bioorg Med Chem, 2010).
# Assays:
# [1] = Toxicity in human 143B-LTK cells at < 10 mM assessed as reduction of cell survival after 72 hrs by MTT assay; assay type: cell-based
# How it was run: (§1)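 Exponentially growing cells seeded at 8 × 10² cells/well and pre-incubated 24 h at 37 °C (5% CO2). Compound added in growth medium over 10^-7 to 10^-3 M, with medium-only controls, for 72 h. MTT then added for 4 h, formazan dissolved in DMSO and absorbance read at 540 nm.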
# 143B = assay: Toxicity in human 143B cells at < 10 mM assessed as reduction of cell survival after 72 hrs by MTT assay; assay type: cell-based; how it was run: as §1
# HCT-116 = assay: Hypoxia radiosensitization activity in human HCT116 cells assessed as sensitizer enhancement ratio at 100 uM after 24 hrs by [60]Co X-ray source based clonogenic survival assay; assay type: functional
# How it was run: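 HCT-116 cells pre-incubated 20 h, then exposed to 100 µM (from 10 mM stock in 95% ethanol) for 24 h. Hypoxic dishes degassed by six vacuum/N2 cycles, normoxic kept in air, then shaken 30 min. Irradiated with 60Co at 0–20 Gy. Cells replated and grown 10–14 days at 37 °C, colonies stained, surviving fractions counted, triplicate.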
# EMT6 [2] = assay: Toxicity in mouse EMT6 cells at 1 mM assessed as reduction of cell survival after 72 hrs by MTT assay; assay type: cell-based; conditions: emt6, 72 h, 1000 µM; how it was run: as §1
# EMT6 [3] = assay: Toxicity in mouse EMT6 cells at < 10 mM assessed as reduction of cell survival after 72 hrs by MTT assay; assay type: cell-based; conditions: emt6, 72 h; how it was run: as §1
# [4] = Partition coefficient, log P by HPLC; assay type: physicochemical; conditions: octanol/water
# How it was run: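 Reverse-phase analytical HPLC with a gradient solvent system. Retention time compared with IAZA, FAZA and AZA standards, and P interpolated from a plot.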
# [5] = Toxicity in Kirsten virus transformed mouse KBALB-STK cells at < 10 mM assessed as reduction of cell survival after 72 hrs by MTT assay; assay type: cell-based; how it was run: as §1
# [6] = Toxicity in Kirsten virus transformed mouse KBALB cells at < 10 mM assessed as reduction of cell survival after 72 hrs by MTT assay; assay type: cell-based; how it was run: as §1
Structure (SMILES),Activity [1],Activity (143B),Ratio (HCT-116),Activity (EMT6 [2]),Activity (EMT6 [3]),logP [4],Activity [5],Activity [6]
O=[N+]([O-])c1nccn1[C@H]1O[C@H](CO)[C@@H](O)[C@H]1F,Non-toxic,Non-toxic,1.4,Non-toxic,Non-toxic,1.08,Non-toxic,Non-toxic
O=[N+]([O-])c1nccn1[C@H]1O[C@H](CF)[C@@H](O)[C@@H]1O,,,1.25,,,1.1,,
